In the array DNA melting data of Ke et al. (doi:10.1101/2024.01.08.574731) one finds folding enthalpy and Tm data, which are given here for 36 sequences.

Series [1] is described as follows: folding enthalpy; higher = less favourable; fluorescence melt of hairpins on a sequencing array, two-state fit. Conditions: sodium 0.088 M. A digest of the protocol:
(§1)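 In 50 mM Na-HEPES pH 8.0 containing 25 mM NaCl, hairpins from the library on a sequenced MiSeq flow cell were imaged for Cy3 fluorescence at 2.5 °C steps up to 60 °C, with Cy3 and quencher oligos annealed. After normalisation to pre-quench Cy3 and to control constructs, two-state fits with bootstrapping gave melting temperature and folding enthalpy. Four replicates were combined by inverse-variance weighting, and fitted temperatures were shifted up by 9.35 °C to match UV melts.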

A short description of series [2]: melting temperature; fluorescence melt of hairpins on a sequencing array, two-state fit, raised by 9.35 °C to match UV melts. Conditions: sodium 0.088 M. A digest of the protocol: as §1

GTTAAGGGAAACCTTAGC (.(((((....))))).): in series [1], the folding enthalpy was -23.4 kcal/mol. Besides, in series [2], the Tm amounted to 34.8 °C.
For GTTAATCGAAAGATAAC (((.(((....)))))), in that order: -16.8 kcal/mol and 30.1 °C.
For GTTAATCGAAAGATCAAC (((.(((....))).))), in that order: -14.7 kcal/mol and 30.2 °C.
On the same counts, the results for GTTAATCGAAAGATGAAC (((.(((....))).))) are -25.1 kcal/mol and 38.3 °C.
Regarding GTTACACGAAAGTGAAAC (((.(((....))).))), in series [1], the folding enthalpy was -23.6 kcal/mol. Further, in series [2], the Tm was 45.3 °C.
On the same counts, the results for GTTACAGCGAAAGCTAAC (((..(((....)))))) are -11.1 kcal/mol and 28.2 °C.
On the same counts, the results for GTTACCCGAAAGGGAAAC (((.(((....))).))) are -21.6 kcal/mol and 48.6 °C.
For GTTACCGAAAGGTAAAC ((((((....))).))), in that order: -15.7 kcal/mol and 48 °C.
For the sequence GTTACCGAAAGGTACAAC ((((((....)))..))), in series [1], the folding enthalpy was -10.9 kcal/mol. Moreover, the Tm in series [2] stood at 31.2 °C.
Consider GTTACCGAAAGGTGGAAC ((((((....)))..))), for which the folding enthalpy in series [1] is -10.2 kcal/mol. Besides, the Tm in series [2] stood at 28.1 °C.
On the same counts, the results for GTTACCGAAAGGTTCAAC ((((((....)))..))) are -8.36 kcal/mol and 25 °C.
Regarding GTTACCGGAAACAGTAAC (((((.(....).))))), the folding enthalpy in series [1] is -17.2 kcal/mol. For the same sequence, the Tm in series [2] came to 32.8 °C.
For GTTACGAAAGTAAC (((((....))))), in that order: -30 kcal/mol and 54.7 °C.
For GTTACGGGAAACCGTGAC ((.((((....)))).)), in that order: -29.8 kcal/mol and 49.8 °C.
For GTTACTCGAAAGAGAAC (((.(((....)))))), in that order: -13.7 kcal/mol and 31.5 °C.
Turning to GTTACTGGAAACAGTAGC (.(((((....))))).), in series [1], the folding enthalpy was -24.2 kcal/mol. The Tm in series [2] is 40.3 °C.
On the same counts, the results for GTTAGCCGAAAGGCAAC (((.(((....)))))) are -13.5 kcal/mol and 49.3 °C.
On the same counts, the results for GTTAGCCGAAAGGCCAAC (((.(((....))).))) are -16 kcal/mol and 40.3 °C.
For GTTAGCGAAAGCTACAAC ((((((....)))..))), in that order: -8.63 kcal/mol and 30.4 °C.
Regarding GTTAGCGAAAGCTAGAAC ((((((....)))..))), in series [1], the folding enthalpy was -10 kcal/mol. The Tm in series [2] was 31.5 °C.
GTTAGGCGAAAGCCAAC (((.(((....)))))): the folding enthalpy in series [1] was -12.7 kcal/mol. Besides, the Tm in series [2] was 50.7 °C.
On the same counts, the results for GTTAGGCGAAAGCCCAAC (((.(((....))).))) are -13.8 kcal/mol and 37.2 °C.
For GTTAGGGCGAAAGCCAAC (((..(((....)))))), in that order: -8.42 kcal/mol and 29.3 °C.
For GTTAGTGCGAAAGCAAAC (((..(((....)))))), in that order: -10.6 kcal/mol and 28.3 °C.
Turning to GTTATACGAAAGTAAAAC (((.(((....))).))), the folding enthalpy in series [1] is -20.2 kcal/mol. Further, in series [2], the Tm amounted to 32.2 °C.
On the same counts, the results for GTTATAGGAAACTATAAC (((((((....))))))) are -35.5 kcal/mol and 45.4 °C.
Take GTTATAGGAAACTGTAAC ((((.((....)).)))): in series [1], the folding enthalpy is -27.2 kcal/mol. Moreover, the Tm in series [2] amounted to 34 °C.
As for GTTATATCGAAAGATAAC (((..(((....)))))), the folding enthalpy in series [1] was -11.2 kcal/mol. Further, in series [2], the Tm is 27.7 °C.
With GTTATCGAAAGATAAAAC ((((((....)))..))), the folding enthalpy in series [1] was -9.3 kcal/mol. For the same sequence, the Tm in series [2] came out at 26.5 °C.
In the case of GTTATCGAAAGATTAAC ((((((....))).))), the folding enthalpy in series [1] is -15.1 kcal/mol. For the same sequence, the Tm in series [2] was 29.5 °C.
As for GTTATCGGAAACGACAAC (((.(((....))).))), the folding enthalpy in series [1] was -19.8 kcal/mol. Besides, the Tm in series [2] amounted to 36.4 °C.
For GTTATCGGAAACGATAGC (.(((((....))))).), in that order: -21.5 kcal/mol and 43.4 °C.
On the same counts, the results for GTTATGAAAATAAC (((((....))))) are -16.9 kcal/mol and 38.6 °C.
On the same counts, the results for GTTATGTCGAAAGACAAC (((..(((....)))))) are -10.6 kcal/mol and 28.5 °C.
As for GTTATTCGAAAGAACAAC (((.(((....))).))), the folding enthalpy in series [1] was -20.6 kcal/mol. Moreover, the Tm in series [2] was 30.5 °C.
On the same counts, the results for GTTCAACCGAAAGGTAAC (((..(((....)))))) are -11.7 kcal/mol and 26.7 °C.
